Source: PubChem
Gli-Sufu antag = antagonists of Gli-Sufu signaling. Sufu-KO-LIGHT fibroblasts, Gli luciferase reporter luminescence. inhibition, % at 5 µM. 0.74% of 340,000 active. AID 588413;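 active = inhibition above about 55%, limit read from the data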;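 note: 0% = DMSO-treated cells and 100% = wells with medium but no cells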
Jurkat NFkB inh = lowers PMA/ionomycin-induced NF-kB signal in Jurkat cells; AID 435003; inhibition, % at 4 µM; 0.53% of 330,000 active; PMA/ionomycin-induced NF-kB luciferase reporter, luminescence; in the data active = inhibition above about 50%
iPSC survival up = increases survival of single human iPS cells; hiPSC single-cell survival, ATPlite luminescence; 100% = ROCK inhibitor wells, 0% = DMSO; survival enhancement, % at 20 µM; 0.044% of 360,000 active; AID 602274; in the data active = survival enhancement above about 18%;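 note: cells exposed to compounds for 16 hours before the ATP read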
697 NFkB inh = inhibitors of the PMA/ionomycin-induced NF-kB reporter in 697 B cells; 697 B-cell NF-kB luciferase reporter, 16 h; inhibition, % at 4 µM; 0.33% of 330,000 active; in the data active = inhibition above about 35%
Lipid droplet = hepatic lipid droplet formation modulation. inhibition, % at 6.5 µM. AML12 mouse hepatocytes, oleate lipid droplets, BODIPY imaging. 0.4% of 240,000 active;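 active = lipid droplet intensity inhibited by at least 50%, with more than 500 cells counted; inconclusive = wells with under 300 cells, treated as cytotoxic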
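Assay system: AML12 hepatocytes (mouse) / Also added: 100 µM oleic acid challenge / Times: overnight treatment with compound plus oleate / Detection: high-content imaging of BODIPY-stained droplets and DAPI nuclei / Evaluation: % inhibition of lipid droplet signal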
TAG inh = reduces triacylglycerol accumulation in H9c2 cells | Nile Red lipid (TAG) fluorescence; cells loaded with 200 µM oleic acid | inhibition, % at 12.5 µM | 0.66% of 230,000 active | AID 651582;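 active = pattern-corrected inhibition of lipid staining of at least 50% with the nuclear-stain viability signal not falling by more than 50%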;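 note: 0% = DMSO wells and 100% = triacsin C control wells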
Jurkat NFkB conf = lowers PMA/ionomycin-induced NF-kB signal in Jurkat cells; inhibition, % at 4 µM; 27% of 2,700 active; shares compounds with Jurkat NFkB inh; Jurkat NF-kB luciferase, 16 h;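 active = inhibition reaching about 45% at 4 µM in either replicate, limit read from the data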;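 note: plate controls were PMA/ionomycin stimulated DMSO wells for no effect and unstimulated DMSO wells for full effect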
Active calls of the source: *; ? = inconclusive; . = no result given. Most compounds without a hit are left out; they make up all but 1.8% or so of the library.

SMILES	Gli-Sufu antag	Jurkat NFkB inh	iPSC survival up	697 NFkB inh	Lipid droplet	TAG inh	Jurkat NFkB conf
CCc1ccc(OC(C)C(=O)Nc2ccc(S(=O)(=O)Nc3nccs3)cc2)cc1 (stereo unspecified)	-2.0	18.5	0.2	1.8	2.6	.	.
Cc1ccc(C(=O)O/N=C(\N)c2ccccn2)c(Cl)c1	48.0	65.2*	-0.7	-7.5	-0.2	.	79.2*
CSCCC(=O)N(C)CC1CCCN(CCc2cccc(C(F)(F)F)c2)C1 (stereo unspecified)	21.6	5.7	0.4	-1.8	0.4	0.9	.
Cc1oc(-c2ccc(Cl)cc2)nc1CS(=O)CC(=O)NCCCN1CCN(Cc2ccccc2)CC1 (stereo unspecified)	38.7	64.5*	-0.3	-8.7	-13.8	.	40.7
COc1cccc(-c2ccc(C3=CC(=O)CC(C)(C)C3=O)cc2)c1OC	.	.	-2.3	.	.	10.6	.
NCCCNc1nc(N)c([N+](=O)[O-])c(NC2CCCCC2)n1	15.8	90.8*	-0.6	-65.8	-45.7	.	19.7
CC(=O)c1ccc(Nc2nc(N3CCOCC3)nc(N3CCOCC3)n2)cc1	-2.5	-18.3	-0.3	13.6	-1.0	14.1	.
Cc1ccc(O)c(NC(=O)c2cc(-c3ccccc3)on2)c1	13.7	86.1*	-0.7	-24.6	-1.6	6.9	38.1
CN(CC1COc2ccccc2O1)C(=O)CSc1nncs1 (stereo unspecified)	0.1	8.5	0.4	5.3	.	-6.0	.
CCCn1nc(C(=O)NNC(=O)C2CSC3(C)CCC(=O)N23)c2ccccc2c1=O (stereo unspecified)	0.6	11.9	4.8	6.3	.	-5.5	.
COc1cccc(COCC(O)Cn2cnc3cc(C)c(C)cc32)c1 (stereo unspecified)	2.9	5.1	-0.2	-3.2	-5.9	-17.6	.
NS(=O)(=O)c1ccc(Sc2ccccn2)c([N+](=O)[O-])c1	-14.6	5.7	0.4	14.7	6.1	-20.5	.
COc1cc(N/N=C/c2ccccc2O)ncn1	-0.8	-53.3	1.1	-95.7	15.4	.	.
Cc1cc(C(=O)CSc2nnc(-c3ccccc3)n2-c2ccccc2)c(C)n1-c1ncn[nH]1	7.8	-12.8	2.4	-1.1	.	0.1	.
COC(=O)c1ccccc1NC(=O)CSc1nc(C)cc(C)n1	4.2	13.0	-0.3	-2.5	-21.9	-5.3	.
CCN1CCN(C(=O)C2CCC(=O)N(CCCN3CCCC3=O)C2)CC1 (stereo unspecified)	8.0	8.0	-0.6	-6.0	-11.8	.	.
CNC(=O)c1cc(S(=O)(=O)NCc2ccncc2)ccc1OC	6.9	13.7	-0.1	-30.2	-0.8	-19.9	.
Cc1ccc(NC(=O)c2cc(C)n(-c3ccccc3)c2C)cc1	46.2	29.5	-2.8	-212.0	-30.3	-4.9	.
CN1CCC(NCCC(c2ccc(F)cc2)c2ccc(Cl)cc2)CC1 (stereo unspecified)	25.4	71.7*	-0.5	18.6	-46.9	.	29.5
C/C(=N\NC(=O)c1c(Cl)c(C)nn1C)c1ccc(NC(=O)C2CCC2)cc1	48.0	61.8*	-0.3	1.6	?	24.8	16.9
O=[N+]([O-])c1ccccc1OCCNCc1ccccc1	2.9	-30.7	0.1	-20.5	0.0	.	.
COC(=O)c1c(NC(=O)c2ccc([N+](=O)[O-])o2)sc2c1CCN(C(C)C)C2	28.3	66.5*	0.0	-85.6	-61.7	58.9*	43.2
COC(=O)c1ccc(C(=O)NC2CCCc3c2cnn3-c2cc(F)cc(F)c2)nc1 (stereo unspecified)	-0.9	52.0*	-0.2	-70.9	-3.7	.	32.2
CCOc1ccc2nc(N3CCC(C(=O)N4CCN(C5CCCCC5)CC4)CC3)sc2c1	-3.2	41.8	-3.6	-142.7	29.7	-25.2	.
COc1ccc(-c2c(-c3ccsc3)oc3ccc(N4CCOCC4)cc23)cn1	1.8	7.4	-1.4	-1.5	.	1.3	.
O=C(Nc1ccc2c(c1)CCC2)Nc1ccc(F)cc1F	-80.7	-178.4	-0.4	-160.0	-10.3	-12.1	-66.7
CN(C)Cc1ccc(-c2nc3cccc4c3n2CCNC4=O)cc1	-1.5	56.8*	-2.5	-11.2	.	-18.3	7.1
CN(Cc1nc2ccccc2c(=O)[nH]1)C(=O)c1cccc(S(=O)(=O)N2CCc3ccccc32)c1	11.8	58.5*	0.0	-84.3	.	-14.7	-12.9
